Columns and labels:
pSmad1/5 = assay: Western blot of Smad phosphorylation in C2C12 cells; assay type: cell-based, mouse
[1] = SAXS / cryo-TEM of self-assembly; assay type: physicochemical; details: cryo-TEM at 25 μM or SAXS
[2] = test system: BMP-2 signaling in C2C12 cells; assay: BMP-2 induced ALP activity in C2C12 cells; assay type: cell-based, mouse; details: BMP-2 75 ng/mL, 3 days; for enhancement of BMP-2 induced ALP activity, in words: PA or monosaccharide 25 μM, n = 8
[3] = test system: BMP-4 signaling in C2C12 cells; assay: BMP-4 induced ALP activity in C2C12 cells; assay type: cell-based, mouse; details: BMP-4 75 ng/mL, monosaccharide 1 25 μM, 3 days; n = 8
Method in brief: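 C2C12 cells were co-treated with BMP-4 (75 ng/mL) and either the glycopeptide amphiphile nanostructure or the free sulfated monosaccharide, each at 25 μM. Osteoblast differentiation was read out as alkaline phosphatase (ALP) activity. Results are reported as mean ± SEM with n = 8.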

BMP-2 = details: known effect; ref [4],[5]; cited from earlier work
noggin [4] = assay: SPR binding to immobilized noggin; details: heparin 0.01-100 µM or PA 1 10-60 µM; HEPES buffer pH 7.6, 25 °C
C2C12 cells = assay: Mineralization assay; assay type: cell-based, mouse; details: BMP-2 100 ng/mL; heparin 0.62 μM (10 μg/mL) or PA 25 μM; 10 days
noggin [5] = details: C2C12 cells; ref [5],[41]; cited from earlier work

Row | Compound | BMP-2 mediated Smad phosphorylation with LDN-193189 (pSmad1/5; LDN-193189 0.5 μM, BMP-2 75 ng/mL, regardless of heparin or PA 1) | self-assembly / supramolecular structure [1] | enhancement of BMP-2 induced ALP activity, in words [2] | amplification of BMP-4 signaling (ALP activity) [3] | half-life of BMP-2 (BMP-2) | SPR binding to noggin (noggin [4]) | enhancement of ALP expression vs BMP-2 alone, factor ([2]; normalized to DNA, dose response for heparin and HS) | matrix mineralization of C2C12 cells (C2C12 cells) | pSmad1/5 accumulation with BMP-2 (pSmad1/5; BMP-2 75 ng/mL, 3 h, heparin 0.62 μM or PA 1 25 μM, n = 3) | pSmad1/5 accumulation without BMP-2 (pSmad1/5; heparin 0.62 μM or PA 1 25 μM, no BMP-2) | effect on noggin activity (noggin [5])
1 | c1ccc2c(-c3cnn4cc(-c5ccc(N6CCNCC6)cc5)cnc34)ccnc2c1 [LDN-193189] | impeded the BMP-2 mediated phosphorylation of Smads |  |  |  |  |  |  |  |  |  | 
2 | CC(=O)N[C@H]1[C@H](OCCN=[N+]=[N-])O[C@H](COS(=O)(=O)O)[C@@H](OS(=O)(=O)O)[C@@H]1OS(=O)(=O)O [monosaccharide 1, 2-Azidoethyl 2-acetamido-3,4,6-tri-O-sulfo-2-deoxy-β-D-glycopyranoside] |  | absence of any significant supramolecular structure | found this not to be the case | found this not to be the case |  |  |  |  |  |  | 
3 | Heparin |  |  | more potent response than HS |  | prolong the half-life of BMP-2 | did not observe a strong binding to noggin | 5 | inhibited BMP-2 (100 ng/mL) dependent mineralization | significantly higher relative to that with BMP-2 alone | did not enhance accumulation of pSmad proteins | binds and inhibits noggin activity, thereby rescuing BMP signaling and the subsequent ALP expression in C2C12 cells
